# Compounds with a hit are over-represented: about 9.6% of the library has one in this group of screens.
# PTEN del growth: PTEN-deleted cell growth suppression; HCT116 PTEN-null viability, CellTiter-Glo, 60 h; hits give low values; hit rate 1.2% among 140,000; viability, % at 10 µM;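 active = viability at or below a set limit, 4 SD under the median of all tested compounds, cut at about 3.7% in these data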;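 note: PTEN knockout HCT116 line with beta catenin targeted HCT116 as companion control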
# PMI activator: phosphomannose isomerase (human) activation. hit rate 0.005% among 190,000. P34949. purified human PMI, coupled resazurin fluorescence, 20 min; hits give high values; 1 = vehicle control, 0 substrate-free wells. activation factor at 20 µM;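 active = activation factor of 2 or more at 20 µM, relative to plate controls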
# Target sequence (P34949 whole entry, looked up): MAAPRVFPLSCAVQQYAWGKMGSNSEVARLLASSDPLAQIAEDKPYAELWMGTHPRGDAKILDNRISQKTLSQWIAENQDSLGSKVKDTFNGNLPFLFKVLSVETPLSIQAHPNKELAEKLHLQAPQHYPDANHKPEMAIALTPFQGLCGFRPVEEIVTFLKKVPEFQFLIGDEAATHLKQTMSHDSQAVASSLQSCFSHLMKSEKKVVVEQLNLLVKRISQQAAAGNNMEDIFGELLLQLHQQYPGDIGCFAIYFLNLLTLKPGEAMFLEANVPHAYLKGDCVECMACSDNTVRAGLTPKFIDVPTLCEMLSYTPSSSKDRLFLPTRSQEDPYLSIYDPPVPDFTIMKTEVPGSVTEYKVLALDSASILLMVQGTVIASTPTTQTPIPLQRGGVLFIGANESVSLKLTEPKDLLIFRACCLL
# PMI act hi M6P: increases human PMI activity with near-saturating mannose 6-phosphate | P34949 | coupled PMI enzyme assay, resazurin fluorescence, 20 min; hits give high values; 1 = untreated enzyme, 0 = substrate-free blank | activation factor at 20 µM | hit rate 0.34% among 190,000 | AID 1216;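 active = activation factor of 2 or more at 20 µM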
#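 Material: human phosphomannose isomerase with PGI, G6PDH, diaphorase coupling enzymes / Reagent: Man-6-P substrate 1.0 mM / Dosing: single compound dose of 20 µM, 1% DMSO final / Incubation: enzyme reaction with compound 20 min at room temperature / Signal: resorufin fluorescence (Ex 544/Em 590 nm) from resazurin via diaphorase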
# bCat KO growth: beta-catenin-lacking colon tumor cell growth suppression | HCT116 beta-catenin knockout viability, CellTiter-Glo, 60 h; hits give low values | viability, % at 10 µM | hit rate 1.5% among 140,000 | AID 818;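 active = viability at or under a set limit, the compound median less 4 SD, cut at about 6% in these data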;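 note: 0% = Hyamine 1622 control at 20 µM and 100% = untreated cell control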
# L major viab: reduces viability of Leishmania major promastigotes; resazurin fluorescence viability; hit rate 9% among 200,000; inhibition, % at 10 µM; in the data active = inhibition above about 50%;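 note: promastigotes grown with compound for 44 hours at 28 °C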
# The depositor's hits bear a star; nt = no result given.
SMILES,PTEN del growth,PMI activator,PMI act hi M6P,bCat KO growth,L major viab
CCOc1cc(NC(=S)Nc2ccccc2)c(OCC)cc1NC(=O)c1ccc(OC)cc1,99,0.7,0.4,106,96*
Cc1cccc(CN2CCN(CC(=O)NCCCN3CCCC3=O)C2=O)c1,80,1,1,80,-5
Cc1cc(F)ccc1NCc1cc2c(cc1[N+](=O)[O-])OCO2,77,0.7,0.6,80,13
Cc1ccc(OCCCCNC2CCCCC2)c(C)c1,nt,1,0.9,nt,94*
CCCc1nc2ccc(NC(C)=O)cc2c(=O)n1Cc1ccc(Cl)cc1,nt,0.9,0.9,nt,83*
S=C(Nc1ccc(Cl)cc1)N(CCCN1CCOCC1)Cc1ccco1,91,1,1,81,96*
CN(C)CCC(=O)c1ccc(Cl)cc1,108,0.6,0.5,93,100*
COc1ccc(OC(=O)c2cccc([N+](=O)[O-])c2)c(C(=O)/C=C/c2cccs2)c1,93,0.9,0.9,88,73*
[O-]C1=N/[N+](=C/c2ccc(Cl)c(Cl)c2)CC1,87,0.9,1,97,4
Cc1nn(C)c(Cl)c1C(N)=O,nt,1,1,nt,0
CCOc1ccc(NC(=O)c2ccc(-n3cccn3)nc2)cc1,nt,0.9,1,nt,-4
COc1cc(/C=C(\C#N)C(=O)Nc2ccccc2C(=O)O)cc(Cl)c1OC,nt,1.4,1.2,nt,-5
COc1ccc2ccccc2c1CN1CCN(C)CC1,89,0.9,1,84,-7
Cc1nc(N)sc1C(=O)N/N=C/c1ccccc1[N+](=O)[O-],nt,1,1,nt,92*
C/C(=N\Nc1nc2ccccc2[nH]1)c1ccc(N2CCOCC2)cc1,nt,0.9,0.8,nt,100*
COc1cc(N/N=C/c2ccc(N(C)C)cc2)ncn1,nt,0.9,0.8,nt,-1
CCOC(=O)CC1=NN(c2ccccc2)C(=O)C1,nt,1.1,1,nt,0
CCOC(=O)c1c2ccc(OCC(=O)N/N=C/c3ccccc3C(F)(F)F)cc2n2ccccc12,1.9*,0.4,0.4,1.5*,4
COc1ccc(N(C(C)C(=O)N/N=C/c2cccnc2)S(C)(=O)=O)cc1 (configuration not stated),nt,1,1,nt,2
Cn1cc(CN2CCCC(C(=O)c3cc(F)ccc3F)C2)c2ccccc21 (configuration not stated),nt,0.8,0.7,nt,88*
Cc1cc(Sc2nc(NC(C)C)nc(NC(C)C)n2)nc(Cl)n1,nt,1,1,nt,0
Cc1cccc2sc(NNC(=O)c3ccc(S(=O)(=O)N4CCCC(C)C4)cc3)nc12 (configuration not stated),4,1.1,1.2,1.9*,96*
O=C(CSc1nnc(COc2ccccc2)o1)N1CCOCC1,nt,1.1,1.1,nt,-6
Cc1cc(C)c2c3c(sc2n1)C(c1cccc(F)c1)C(C#N)=C(N)O3 (configuration not stated),32,0.9,1.1,20,89*
COc1ccc(S(N)(=O)=O)cc1C(=O)NCC1(N2CCCCC2)CCCCC1,100,1.1,1,98,-6
SMILES,PTEN del growth,PMI activator,PMI act hi M6P,bCat KO growth,L major viab
O[C@@H](CNC[C@H](O)c1ccccc1)c1ccccc1,94,1.1,1,97,-2
COc1ccc(C2C(C#N)=C(N)N(c3sc4c(c3C#N)CCCC4)C3=C2C(=O)CC(C)(C)C3)cc1OC (configuration not stated),84,1,1,72,21
CC(=O)c1ccc(OCCCC(=O)Nc2cccc(S(=O)(=O)N(C)C)c2)cc1,101,1,0.9,93,58*
COCCNC(=O)Cn1nc(C)c([N+](=O)[O-])c1C,nt,0.9,0.9,nt,-8
Cc1cccc(NC(=S)NC(C)(C)CC(C)(C)C)c1,nt,1,1,nt,28
Cc1cccc(C(C)(C)C)c1OCCn1ccnc1,84,0.9,1,91,99*
CC(C)C(=O)N(Cc1cc2ccccc2[nH]c1=O)C(C)(C)C,103,0.9,0.9,85,1
Cc1cc(C(=O)CSc2n[nH]c(N)n2)c(C)n1-c1ccc(F)cc1,60,1,1,44,17
CSc1cnn(Cc2ccccc2)c(=O)c1SCc1ccccc1,76,1.6,2.5*,83,6
CCOc1ccc2c(c1)-c1c(ssc1=S)C(C)(C)N2C(=O)c1ccco1,15,0.9,0.9,11,36

# From PubChem
